A selection: hits, their analogues and other compounds. The true share with any hit is near 7.2%.
PLAP activator: PLAP enzyme activators, biochemical, luminescence, HTS; activation fold at 20 µM; purified PLAP enzyme, luminescent substrate read-out; stronger effect = higher value; Alkaline phosphatase, placental type (Homo sapiens), P05187; hit rate 1.2% among 96,000; in the data active = activation fold above about 2
Target sequence (P05187 whole entry, looked up): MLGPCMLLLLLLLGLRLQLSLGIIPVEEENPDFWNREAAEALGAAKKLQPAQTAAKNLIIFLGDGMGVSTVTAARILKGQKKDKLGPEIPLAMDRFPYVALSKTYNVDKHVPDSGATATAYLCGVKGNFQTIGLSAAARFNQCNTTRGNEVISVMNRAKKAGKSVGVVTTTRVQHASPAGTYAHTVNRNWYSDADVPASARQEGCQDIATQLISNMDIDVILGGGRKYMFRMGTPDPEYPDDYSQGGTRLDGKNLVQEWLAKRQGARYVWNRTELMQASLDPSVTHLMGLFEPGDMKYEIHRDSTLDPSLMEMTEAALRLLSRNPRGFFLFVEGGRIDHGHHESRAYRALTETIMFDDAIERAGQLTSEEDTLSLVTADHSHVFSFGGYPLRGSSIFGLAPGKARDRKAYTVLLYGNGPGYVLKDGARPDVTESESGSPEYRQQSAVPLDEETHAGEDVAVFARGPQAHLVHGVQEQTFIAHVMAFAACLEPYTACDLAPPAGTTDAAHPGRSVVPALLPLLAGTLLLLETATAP
E coli WT exp: growth inhibitors of wild-type E. coli, primary screen, strain BW25113, expanded library, OD600. AID 710, 2007. OD600 absorbance. growth inhibition, % at 100 µM. hit rate 0.15% among 98,000;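 active = growth inhibition above about 50% at one test dose, limit read from the data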;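 note: growth measured after 20 h incubation at 37 °C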
PostGolgi ctrl: growth inhibition of yeast control strain, primary screen, counter-screen for post-Golgi transport modulator project; inhibition, % at 10 µM; hit rate 5% among 98,000; efflux-deficient yeast background strain, growth absorbance A615, 16 h
PostGolgi yeast: phenotypic screen on post-Golgi transport, primary screen; post-Golgi transport phenotypic cell assay; inhibition, % at 10 µM; hit rate 0.9% among 98,000; AID 739, 2007;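 note: yeast cells grown in 1536-well plates; yeast grown about 18 h at 30C before absorbance read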
tolC growth inh: growth inhibitors of E. coli tolC mutant, primary screen, strain BW25113 ΔtolC::kan, 384-well. growth inhibition, % at 10 µM (by protocol). OD615. hit rate 2.2% among 65,000;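 active = growth inhibition at or above a cutoff equal to the mean over every tested compound plus 3 SD, cut at about 60% in these data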;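 note: growth measured after 20 h incubation at 37 °C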
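Assay system: tolC-deleted E. coli BW25113. Medium: kanamycin-containing LB broth (50 µg/mL). Dosing: 10 µM final, single dose. Timing: bacterial growth with compound for 20 h at 37 °C. Detection: A615 absorbance measurement. Read-out basis: growth inhibition in percent.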
Starred values were filed as active, the others as inactive; . = no result given. Cut-off read from the data, not from the text of the source, unless noted: active = inhibition above about 30%; inactive = the rest.

SMILES	PLAP activator	E coli WT exp	PostGolgi ctrl	PostGolgi yeast	tolC growth inh
COc1ccccc1-n1c(=S)sc2c(=O)n(Cc3ccco3)c(SC)nc21	1.1	-15	45*	0	23
COc1ccc(-c2cc(-c3ccc(OC)c(OC)c3)n[nH]2)c(O)c1	2.2*	11	4	-12	.
CCN=C1SC(C(=O)Nc2ccccc2)CC(=O)N1CC (centres undefined)	0.8	4	8	3	.
Cc1ccc(S(=O)(=O)Nc2ccc(N3CCOCC3)cc2)cc1	0.9	-7	-3	-9	.
COc1ccc(NC(=O)CN(C2CCCCC2)S(C)(=O)=O)cc1OC	1.1	-1	4	-7	-2
CCNc1nc(NC(C)C)nc(Oc2ccc(/C=N/O)cc2)n1	0.8	-6	11	0	.
CCOc1ccccc1N1CCN(S(=O)(=O)c2cccc3nsnc23)CC1	1	-7	14	-1	8
CC1=CC(C)(C)N2C(=O)C3(N=C(N)NC(Nc4ccccc4)=N3)c3cc(C)cc1c32 (centres undefined)	2.1*	-1	20	7	58
CCOC(=O)NCC(C#CCN(CC)CC)N(CC)CC (centres undefined)	1.1	4	42*	-1	-7
Cn1c(=O)c2c(nc(CN3CCN(Cc4ccccc4)CC3)n2Cc2cccc(Cl)c2)n(C)c1=O	1.4	.	.	.	4
COc1cc(C(=O)OCC(=O)Nc2c(F)c(F)c(F)c(F)c2F)cc(OC)c1OC	1.2	-5	-3	-2	19
CC(C)CCn1c(N2CCN(c3cccc(Cl)c3)CC2)nc2c1c(=O)[nH]c(=O)n2C	.	-3	35*	3	33
Cc1ccc(NC(=S)NCc2cccs2)c(C)c1	0.8	5	-4	-2	.
CC1=CCC(COC(=O)Nc2ccccc2)CC1 (centres undefined)	1.1	14	31*	1	98*
O=C(c1ccc2c3c(cccc13)C(=O)N(O)C2=O)N1CCCCC1	1	10	-1	-2	4
O=C(OCCN1CCN(c2ncc(C(F)(F)F)cc2Cl)CC1)c1ccc(Cl)cc1	1.6	-2	31*	16	.
CCCNC(=O)c1ccccc1C(=O)NCCC	0.8	6	-2	-10	-3
C=CCN(c1ccc(C(=O)NC(C)C)cc1)S(C)(=O)=O	1.3	-6	-1	15	.
COc1ccc(-c2cc(C(F)(F)F)nc(S(C)(=O)=O)n2)cc1	1	6	62*	68*	.
C=CCNC(=O)c1onc(CSc2cccc(OC)c2)c1C(=O)O	1	-2	7	-2	.
COC(=O)c1cc(OC)c(OC)cc1NC(=O)c1ccc(OC)c(OC)c1	0.8	-3	7	3	.
N#Cc1nc(Cc2cccc3ccccc23)oc1NCCCn1ccnc1	1.8	9	12	-4	61*
O=C(COC(=O)c1ccccc1Nc1cccc(C(F)(F)F)c1)NCc1ccco1	1	0	23	3	.
Cc1noc(NS(=O)(=O)c2ccc(NC(=O)CSc3ncccn3)cc2)c1C	1	15	3	1	-8
O=C(CCSc1ccc(Cl)c(Cl)c1)NC12CC3CC(CC(C3)C1)C2	0.9	-18	39*	1	.
SMILES	PLAP activator	E coli WT exp	PostGolgi ctrl	PostGolgi yeast	tolC growth inh
O=S(=O)(C=C(c1ccccc1)c1ccccc1)c1ccccc1	1	-4	36*	-5	.
COC(=O)C1=C(C)NC(=O)/C1=C\c1cc(C)n(-c2ccccc2C)c1C	1	5	32*	10	.
CCn1cc([N+](=O)[O-])c(C(=O)Nc2ccc3c(c2)OCCO3)n1	1	4	33*	-10	.
O=C(COn1nnc2ccc(Cl)cc21)NC12CC3CC(CC(C3)C1)C2	0.6	-1	52*	6	.
O=C(Nc1ccon1)c1csc2ccccc12	0.8	-7	9	-4	4
COc1ccc(S(=O)(=O)N2CCN(Cc3ccc(Cl)cc3)CC2)cc1	1.1	-2	23	3	18
CC(C)C(=O)N(c1ccc2oc(=O)sc2c1)S(=O)(=O)c1cccs1	0.9	-6	19	-4	17
O=C(CSc1nc(-c2ccccc2)c(-c2ccccc2)[nH]1)NCCN1C(=O)CSC1=O	1.5	0	17	4	.
Cc1noc(C)c1C(=O)OCC(=O)Nc1cc(Cl)ccc1Oc1ccccc1	1.2	-7	38*	1	.
CCOc1ccc(-c2[nH]ncc2Oc2ccccc2OC)c(O)c1	.	6	22	9	94*
O=C(Nc1ncnc2sc3c(c12)CCCCC3)c1ccccc1	1	2	33*	48*	.
Cc1cccc(Cn2c(=O)n(CCCC(=O)NCc3ccco3)c(=O)c3ccccc32)c1	.	.	.	.	20
Cc1cc(Nc2nc3ccccc3[nH]c2=O)n(-c2ccccc2)n1	0.8	3	10	-4	-3
CC(C)Oc1ccc(C2/C(=C(/O)c3ccc(F)cc3)C(=O)C(=O)N2CCCN(C)C)cc1 (centres undefined)	.	.	.	.	-19
COc1cccc(/C=N/n2c(C)c3c(C)nnc(C)c3c2C)c1O	.	.	.	.	-5
Cn1nc(-c2ccc(N3CCOCC3)c(NC(=O)COc3ccccc3)c2)c2ccccc2c1=O	.	.	.	.	65*
c1ccc(-c2oc3ncnc(NCCCn4ccnc4)c3c2-c2ccccc2)cc1	1.8	2	66*	3	98*
Cc1cc(Oc2ccc(C#N)cc2)nc(NCc2ccccc2)n1	0.7	-9	31*	4	.
CCCCN1C2=NCCCN2c2ccccc21	0.8	8	2	3	.
Cc1oc2nc(SCC(=O)N3CCCCC3)nc(N)c2c1C	.	.	.	.	0
COc1cccc(NC(=O)c2cccc(OC)c2OC)c1	1.2	6	48*	-9	1
Cc1c(C(=O)COC(C)(C)C)[nH]c2ccccc12	1.1	11	6	-24	2
N#Cc1nc(COc2ccccc2F)oc1NCCc1ccccc1	0.9	7	23	-6	100*
CC12CCC(c3c(C(=O)O)nn(-c4ccccc4)c31)C2(C)C (centres undefined)	1.1	5	4	2	12
CN(C)S(=O)(=O)c1ccc(C(=O)Nc2nnc(-c3ccc4c(c3)CCCC4)o2)cc1	1.2	10	2	-2	.
CCN(CC)S(=O)(=O)c1ccc(C(=O)Nc2ccc3c(c2)OCCO3)cc1	0.7	-2	-4	-5	18
COc1cc(C(=O)Nc2cccc3cccnc23)cc(OC)c1OC	1.3	-1	5	32*	.
COc1ccc(-c2nnc(N3CCCCC3)c3ccccc23)cc1	1.1	-2	30	2	.
Cn1nc(C(F)(F)F)c(C#N)c1N1CCN(c2ccc(F)cc2)CC1	0.9	-3	73*	3	.

High-throughput results (PubChem)
